Source: ChEMBL document CHEMBL4118126, “An orally available, brain-penetrant CAMKK2 inhibitor reduces food intake in rodent model” (Bioorg Med Chem Lett, 2018)
≈ marks a conversion by molar mass, not a printed value.

Legend:
[1] = molecular target: Calcium/calmodulin-dependent protein kinase kinase 2 (Mus musculus, UniProt Q8C078); assay: Inhibition of CAMKK2 in mouse N39 cells assessed as decrease in AMPKalpha phosphorylation at T172 preincubated for 80 mins followed by […] addition by ELISA; format: cell-based
Method in brief: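 Mouse N39 cells seeded ~1000 cells/well, cultured overnight at 37°C, 5% CO2, then exposed to compound in DMSO for 80 min before ionomycin stimulation ([…] as added). Cells were lysed in extraction buffer for 30 min on ice, then diluted into ice-cold lysis buffer containing protease and phosphatase inhibitors for MSD read-out.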

[2] = Solubility of the compound in pH 7.4 phosphate buffer saline after 1 hr by chemiluminescence nitrogen detection method; format: physicochemical; conditions: phosphate buffered saline
Method in brief: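 Kinetic solubility: 10 mM DMSO stock diluted 1:20 into 10 mM phosphate-buffered saline pH 7.4, equilibrated 1 h at RT, filtered, and filtrate quantified by calibrated flow-injection chemiluminescent nitrogen detection.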

[3] = molecular target: Calcium/calmodulin-dependent protein kinase kinase 2 (Homo sapiens, UniProt Q96RR4); assay: Inhibition of full-length human GST-tagged CAMKK2 using 5FAM-AKPKGNKDYHLQTCCGSLAYRRR-amide as substrate preincubated for 30 mins followed by substrate addition measured after 120 mins by fluorescence polarization assay
[4] = molecular target: T1, Inhibitor of nuclear factor kappa-B kinase subunit alpha (Homo sapiens, UniProt O15111); assay: Inhibition of IKK1 (unknown origin)
T1 sequence (O15111 whole entry): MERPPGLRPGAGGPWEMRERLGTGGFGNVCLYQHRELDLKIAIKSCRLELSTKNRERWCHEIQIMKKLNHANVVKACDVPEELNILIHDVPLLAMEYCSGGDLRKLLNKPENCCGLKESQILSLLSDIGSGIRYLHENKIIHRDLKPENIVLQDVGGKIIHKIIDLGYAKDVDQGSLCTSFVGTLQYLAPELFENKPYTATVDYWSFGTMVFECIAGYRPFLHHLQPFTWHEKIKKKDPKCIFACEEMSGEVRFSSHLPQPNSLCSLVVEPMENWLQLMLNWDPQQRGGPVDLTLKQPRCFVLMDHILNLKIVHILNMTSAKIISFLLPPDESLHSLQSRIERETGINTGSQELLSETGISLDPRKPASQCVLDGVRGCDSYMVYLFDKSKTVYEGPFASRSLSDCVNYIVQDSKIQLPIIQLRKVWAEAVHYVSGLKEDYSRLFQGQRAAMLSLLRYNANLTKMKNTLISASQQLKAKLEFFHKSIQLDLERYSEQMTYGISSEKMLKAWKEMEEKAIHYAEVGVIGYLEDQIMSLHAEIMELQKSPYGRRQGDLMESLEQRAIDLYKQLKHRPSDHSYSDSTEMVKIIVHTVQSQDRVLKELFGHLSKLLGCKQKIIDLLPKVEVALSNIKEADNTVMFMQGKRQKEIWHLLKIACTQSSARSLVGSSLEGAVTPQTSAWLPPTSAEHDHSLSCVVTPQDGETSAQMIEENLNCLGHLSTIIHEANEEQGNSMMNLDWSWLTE

Insulin receptor = Insulin receptor (Homo sapiens, UniProt P06213); assay: Inhibition of INSR (unknown origin); conditions: read-out: pIC50 (converted)
[5] = molecular target: Mitogen-activated protein kinase 8 (Homo sapiens, UniProt P45983); assay: Inhibition of JNK1 (unknown origin)
[6] = molecular target: Glycogen synthase kinase-3 beta (Homo sapiens, UniProt P49841); assay: Inhibition of GSK3beta (unknown origin)
[7] = molecular target: Phosphatidylinositol 4,5-bisphosphate 3-kinase catalytic subunit gamma isoform (Homo sapiens, UniProt P48736); assay: Inhibition of PI3Kgamma (unknown origin)
Phosphatidylinositol 4,5-bisphosphate 3-kinase catalytic subunit gamma isoform, sequence (P48736 whole entry, canonical isoform): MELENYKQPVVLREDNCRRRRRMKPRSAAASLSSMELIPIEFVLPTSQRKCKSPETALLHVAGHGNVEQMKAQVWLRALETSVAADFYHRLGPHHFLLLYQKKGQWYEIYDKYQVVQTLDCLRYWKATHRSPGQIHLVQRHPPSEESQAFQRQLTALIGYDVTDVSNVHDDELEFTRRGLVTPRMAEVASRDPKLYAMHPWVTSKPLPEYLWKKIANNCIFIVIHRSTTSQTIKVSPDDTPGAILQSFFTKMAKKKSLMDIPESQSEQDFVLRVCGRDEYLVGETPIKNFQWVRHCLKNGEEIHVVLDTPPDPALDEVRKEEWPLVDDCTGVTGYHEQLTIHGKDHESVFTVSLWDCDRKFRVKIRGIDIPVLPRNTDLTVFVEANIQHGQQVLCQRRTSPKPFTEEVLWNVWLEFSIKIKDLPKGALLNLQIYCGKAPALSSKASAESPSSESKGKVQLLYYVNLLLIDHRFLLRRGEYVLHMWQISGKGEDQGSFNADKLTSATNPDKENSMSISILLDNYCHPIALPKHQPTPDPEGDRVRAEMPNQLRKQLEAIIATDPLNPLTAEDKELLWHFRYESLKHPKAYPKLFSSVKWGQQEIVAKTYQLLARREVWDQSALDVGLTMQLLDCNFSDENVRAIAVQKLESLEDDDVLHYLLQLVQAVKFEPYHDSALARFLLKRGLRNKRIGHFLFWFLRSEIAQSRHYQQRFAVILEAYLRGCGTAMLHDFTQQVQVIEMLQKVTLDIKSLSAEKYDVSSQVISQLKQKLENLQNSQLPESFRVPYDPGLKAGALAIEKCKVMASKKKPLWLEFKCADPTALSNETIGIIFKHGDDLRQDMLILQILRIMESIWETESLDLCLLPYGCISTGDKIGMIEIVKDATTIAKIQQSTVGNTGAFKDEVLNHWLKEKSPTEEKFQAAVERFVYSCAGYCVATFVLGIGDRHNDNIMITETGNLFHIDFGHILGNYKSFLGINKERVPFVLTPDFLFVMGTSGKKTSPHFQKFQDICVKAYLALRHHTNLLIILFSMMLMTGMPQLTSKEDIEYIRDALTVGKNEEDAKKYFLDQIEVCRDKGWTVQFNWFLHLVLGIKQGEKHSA

Insulin receptor, sequence (P06213 28-758 limits assumed): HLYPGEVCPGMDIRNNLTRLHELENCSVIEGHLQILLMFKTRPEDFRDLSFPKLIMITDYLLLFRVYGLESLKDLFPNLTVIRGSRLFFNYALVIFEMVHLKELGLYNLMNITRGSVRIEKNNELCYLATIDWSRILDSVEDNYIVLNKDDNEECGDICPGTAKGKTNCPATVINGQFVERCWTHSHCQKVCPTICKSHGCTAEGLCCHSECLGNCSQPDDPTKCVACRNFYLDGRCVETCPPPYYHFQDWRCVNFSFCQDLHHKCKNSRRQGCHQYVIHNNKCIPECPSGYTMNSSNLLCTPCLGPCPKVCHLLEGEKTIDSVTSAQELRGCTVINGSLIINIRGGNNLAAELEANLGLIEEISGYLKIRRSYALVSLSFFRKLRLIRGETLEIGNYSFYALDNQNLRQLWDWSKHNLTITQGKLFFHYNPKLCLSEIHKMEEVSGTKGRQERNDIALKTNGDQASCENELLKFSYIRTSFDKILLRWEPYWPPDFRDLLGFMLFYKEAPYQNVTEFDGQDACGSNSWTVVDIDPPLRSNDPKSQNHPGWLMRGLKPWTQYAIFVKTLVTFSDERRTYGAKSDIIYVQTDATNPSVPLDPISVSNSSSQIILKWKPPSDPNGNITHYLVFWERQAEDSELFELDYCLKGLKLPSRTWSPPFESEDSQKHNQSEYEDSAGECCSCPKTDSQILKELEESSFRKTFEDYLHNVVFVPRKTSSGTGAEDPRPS
Insulin receptor, sequence (P06213 763-1382 limits assumed): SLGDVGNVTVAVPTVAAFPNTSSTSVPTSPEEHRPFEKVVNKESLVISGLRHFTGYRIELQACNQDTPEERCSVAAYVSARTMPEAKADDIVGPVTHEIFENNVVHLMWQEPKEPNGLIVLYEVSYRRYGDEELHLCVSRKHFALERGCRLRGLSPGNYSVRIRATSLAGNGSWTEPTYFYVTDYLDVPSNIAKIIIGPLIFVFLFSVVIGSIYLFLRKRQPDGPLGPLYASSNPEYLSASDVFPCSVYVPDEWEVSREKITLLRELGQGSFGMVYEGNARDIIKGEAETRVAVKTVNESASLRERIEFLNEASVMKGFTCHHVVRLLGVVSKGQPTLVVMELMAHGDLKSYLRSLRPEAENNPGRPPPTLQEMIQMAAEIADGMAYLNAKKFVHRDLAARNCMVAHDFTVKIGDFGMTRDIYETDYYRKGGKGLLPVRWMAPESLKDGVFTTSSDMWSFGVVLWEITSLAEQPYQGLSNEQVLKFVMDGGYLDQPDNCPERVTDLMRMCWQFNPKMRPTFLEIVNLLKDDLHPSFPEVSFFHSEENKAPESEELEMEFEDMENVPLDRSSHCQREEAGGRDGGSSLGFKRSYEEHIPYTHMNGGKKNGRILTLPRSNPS
Calcium/calmodulin-dependent protein kinase kinase 2 (Mus musculus, UniProt Q8C078), sequence (Q8C078 whole entry): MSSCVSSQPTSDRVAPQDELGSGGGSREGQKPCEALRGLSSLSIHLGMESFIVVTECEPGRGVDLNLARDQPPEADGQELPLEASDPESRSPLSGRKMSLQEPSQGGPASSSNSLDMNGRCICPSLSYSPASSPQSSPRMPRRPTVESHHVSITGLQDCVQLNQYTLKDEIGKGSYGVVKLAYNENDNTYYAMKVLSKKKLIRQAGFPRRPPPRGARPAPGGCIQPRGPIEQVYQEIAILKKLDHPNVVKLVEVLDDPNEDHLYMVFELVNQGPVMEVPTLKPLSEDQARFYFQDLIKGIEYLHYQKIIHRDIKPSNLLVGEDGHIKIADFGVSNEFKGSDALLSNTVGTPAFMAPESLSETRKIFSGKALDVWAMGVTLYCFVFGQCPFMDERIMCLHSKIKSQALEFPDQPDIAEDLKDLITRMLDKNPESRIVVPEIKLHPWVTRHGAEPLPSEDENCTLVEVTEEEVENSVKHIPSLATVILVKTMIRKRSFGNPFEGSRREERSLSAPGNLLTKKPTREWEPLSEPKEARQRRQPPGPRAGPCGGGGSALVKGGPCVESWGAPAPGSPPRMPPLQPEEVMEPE
Calcium/calmodulin-dependent protein kinase kinase 2 (Homo sapiens, UniProt Q96RR4), sequence (Q96RR4 whole entry): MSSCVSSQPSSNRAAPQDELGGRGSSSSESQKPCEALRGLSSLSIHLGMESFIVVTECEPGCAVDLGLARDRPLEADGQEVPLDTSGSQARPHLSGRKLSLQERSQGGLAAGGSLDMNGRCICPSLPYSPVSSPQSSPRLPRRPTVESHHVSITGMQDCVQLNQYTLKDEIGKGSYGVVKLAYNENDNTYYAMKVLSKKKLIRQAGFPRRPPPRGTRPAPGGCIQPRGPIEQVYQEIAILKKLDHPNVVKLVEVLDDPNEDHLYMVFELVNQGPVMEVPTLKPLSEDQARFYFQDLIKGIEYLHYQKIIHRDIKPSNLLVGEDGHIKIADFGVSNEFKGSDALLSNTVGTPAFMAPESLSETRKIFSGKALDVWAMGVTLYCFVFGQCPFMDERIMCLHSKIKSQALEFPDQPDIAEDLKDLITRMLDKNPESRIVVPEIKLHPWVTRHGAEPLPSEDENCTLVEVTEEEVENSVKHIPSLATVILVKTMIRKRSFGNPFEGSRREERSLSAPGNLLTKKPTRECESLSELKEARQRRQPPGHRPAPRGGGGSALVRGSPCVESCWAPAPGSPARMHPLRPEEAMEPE
Mitogen-activated protein kinase 8, sequence (P45983 whole entry): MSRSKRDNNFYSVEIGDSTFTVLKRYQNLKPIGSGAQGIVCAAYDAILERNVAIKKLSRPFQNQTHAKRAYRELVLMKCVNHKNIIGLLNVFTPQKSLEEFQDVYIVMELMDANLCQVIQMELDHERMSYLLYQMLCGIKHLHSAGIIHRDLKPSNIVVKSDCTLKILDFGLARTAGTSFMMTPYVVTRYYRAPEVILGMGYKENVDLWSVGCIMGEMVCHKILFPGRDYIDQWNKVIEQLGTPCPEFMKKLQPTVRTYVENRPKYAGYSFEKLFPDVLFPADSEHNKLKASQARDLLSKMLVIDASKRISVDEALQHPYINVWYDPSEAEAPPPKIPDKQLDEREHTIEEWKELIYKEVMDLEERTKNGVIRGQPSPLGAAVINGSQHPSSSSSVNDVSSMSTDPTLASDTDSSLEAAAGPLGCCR
Glycogen synthase kinase-3 beta, sequence (P49841 whole entry, canonical isoform): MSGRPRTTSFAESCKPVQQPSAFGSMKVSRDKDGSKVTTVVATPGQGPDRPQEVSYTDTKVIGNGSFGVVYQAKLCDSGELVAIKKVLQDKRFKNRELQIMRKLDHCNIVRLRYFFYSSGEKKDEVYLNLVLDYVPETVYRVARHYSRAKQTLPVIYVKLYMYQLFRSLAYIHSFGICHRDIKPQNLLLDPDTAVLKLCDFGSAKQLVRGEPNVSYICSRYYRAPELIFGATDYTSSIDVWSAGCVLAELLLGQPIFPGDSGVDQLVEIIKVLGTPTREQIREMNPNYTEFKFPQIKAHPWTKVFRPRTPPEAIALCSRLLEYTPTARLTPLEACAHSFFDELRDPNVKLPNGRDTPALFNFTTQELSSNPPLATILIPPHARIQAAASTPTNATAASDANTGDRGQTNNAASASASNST

Row | SMILES | IC50 [1] [nM] | solubility at 1 h [2] [µM] | IC50 [3] [nM] | IC50 [4] [nM] | IC50 (Insulin receptor) [nM] | IC50 [5] [nM] | IC50 [6] [nM] | IC50 [7] [nM]
1 | NC(=O)c1ccc(-c2c[nH]c3ncc(-c4ccccc4Oc4ccccc4)cc23)cc1C1CCCC1 | > 10000 | 52 (≈ 24.6 µg/mL) | – | – | – | – | – | –
2 | COc1ccccc1-c1cc2c(-c3ccc(C(N)=O)cc3)ccnc2[nH]1 | 794 | 16 (≈ 5.49 µg/mL) | 3.16 to 20 | 158 | 1580 | 158 | – | –
3 | NC(=O)c1ccc(-c2c[nH]c3ncc(-c4ccccc4C(F)(F)F)cc23)cc1C1CCCC1 | – | 12 (≈ 5.39 µg/mL) | – | – | – | – | – | –
4 | CS(=O)(=O)Nc1ccc(-c2cc3c(-c4ccc(C(N)=O)cc4)ccnc3[nH]2)cc1 | 316 | 5 (≈ 2.03 µg/mL) | 2 to 12.6 | 31.6 | 316 | 63.1 | – | –
5 | COc1ccccc1Nc1nccc(-c2ccc(C(N)=O)c(C(C)C)c2)n1 | > 10000 | 10 (≈ 3.62 µg/mL) | 63.1 to 1580 | – | – | 1580 | > 25100 | 2510
6 | N#Cc1ccc2c(-c3ccc(C(=O)O)cc3)c[nH]c2n1 | – | 235 (≈ 61.9 µg/mL) | 2510 to 10000 | – | – | – | – | –
7 | NC(=O)c1ccc(-c2c[nH]c3ncc(-c4ccccc4O)cc23)cc1C1CCCC1 | 3980 | 6 (≈ 2.38 µg/mL) | – | – | – | – | – | –
8 | COC(=O)c1ccc(-c2c[nH]c3ncc(-c4ccccc4)cc23)cc1 | – | 5 (≈ 1.64 µg/mL) | 1260 | – | – | – | – | –
9 | Cc1cc(-c2c[nH]c3ncc(-c4ccccc4)cc23)ccc1C(=O)O | – | 100 (≈ 32.8 µg/mL) | – | – | – | – | – | –
10 | CN(C)Cc1cccc(-c2cc3c(-c4ccc(C(N)=O)cc4)ccnc3[nH]2)c1 | 126 | 56 (≈ 20.7 µg/mL) | 3.98 to 31.6 | 79.4 | 631 | 631 | – | –
11 | O=C(O)c1ccc(-c2c[nH]c3ncccc23)cc1C1CCCC1 | 3980 | > 290 | – | – | – | – | – | –
12 | N#CCc1ccccc1-c1cnc2[nH]cc(-c3ccc(C(N)=O)c(C4CCCC4)c3)c2c1 | – | 96 (≈ 40.4 µg/mL) | – | – | – | – | – | –
13 | CC(C)c1cc(-c2c[nH]c3nc(C#N)ccc23)ccc1C(N)=O | – | 14 (≈ 4.26 µg/mL) | 1260 to 10000 | – | – | – | – | –

Other lines, results leading:

Row | IC50 [1] [nM] | solubility at 1 h [2] [µM] | IC50 [3] [nM] | IC50 [4] [nM] | IC50 (Insulin receptor) [nM] | IC50 [5] [nM] | IC50 [6] [nM] | IC50 [7] [nM] | SMILES
14 | – | 17 (≈ 7.76 µg/mL) | 2 to 31.6 | 200 | 3980 | 158 | – | – | Cc1ccc(OCCN2CCOCC2)cc1-c1cc2c(-c3ccc(C(N)=O)cc3)ccnc2[nH]1
15 | > 10000 | > 279 | – | – | – | – | – | – | Cc1ccc2c(-c3ccc(C(=O)O)c(C4CCCC4)c3)c[nH]c2n1
16 | – | 276 (≈ 93.4 µg/mL) | – | – | – | – | – | – | c1ccc(-c2cnc3[nH]cc(-c4ccc(-c5nn[nH]n5)cc4)c3c2)cc1
17 | > 10000 | < 1 | 100 to 1260 | – | – | 2000 | > 25100 | > 10000 | COc1ccccc1Nc1nccc(-c2ccc(C(N)=O)cc2)n1
18 | 251 | 17 (≈ 7.76 µg/mL) | 2 to 15.8 | 158 | 3160 | 251 | – | – | Cc1c(OCCN2CCOCC2)cccc1-c1cc2c(-c3ccc(C(N)=O)cc3)ccnc2[nH]1
19 | > 10000 | 2 (≈ 0.849 µg/mL) | – | – | – | – | – | – | CN(C)c1ccccc1-c1cnc2[nH]cc(-c3ccc(C(N)=O)c(C4CCCC4)c3)c2c1
20 | 2000 | 18 (≈ 7.68 µg/mL) | 7.94 to 25.1 | 126 | 3980 | 631 | – | – | Cc1cc(CN2CCOCC2)ccc1-c1cc2c(-c3ccc(C(N)=O)cc3)ccnc2[nH]1
21 | 1260 | 150 (≈ 57.4 µg/mL) | – | – | – | – | – | – | O=C(O)c1ccc(-c2c[nH]c3ncc(-c4ccccc4)cc23)cc1C1CCCC1 [GSK-650394]
22 | 3980 | – | 2.51 to 12.6 | 126 | 3160 | 631 | – | – | CN(C)CCCNC(=O)c1cccc(-c2cc3c(-c4ccc(C(N)=O)cc4)ccnc3[nH]2)c1
23 | > 10000 | 29 (≈ 12.8 µg/mL) | 1.58 to 12.6 | 79.4 | 158 | 126 | – | – | CN(C)CCCNC(=O)c1ccc(-c2cc3c(-c4ccc(C(N)=O)cc4)ccnc3[nH]2)cc1
24 | > 10000 | – | – | – | – | – | – | – | CC(C)Oc1ccccc1-c1cnc2[nH]cc(-c3ccc(C(N)=O)c(C4CCCC4)c3)c2c1
